A short description of data set [1]: Cytotoxicity against human KMS-12-BM cells after 96 hrs by MTS assay. It counts as functional, cell-based. A digest of the protocol:
(§1)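 Cells kept in RPMI-1640 with 10% FBS and 1% penicillin/streptomycin at 37 °C under humidified 5% CO2. Seeded at 25,000 cells/well (KMS-12BM, RPMI-8226, U266) or 5000 cells/well (LNCaP), then exposed to graded drug concentrations or DMSO vehicle for 96 h. MTS read-out at OD 492 nm. LC50 from four-parameter logistic fit of log-transformed, vehicle-normalized OD; ≥3 independent experiments in triplicate.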
A general note: Tetrazolium assays rely on reduction of a dye to a coloured formazan, in cell work by metabolically active cells.

Data set [2] has as its system U-266. The data set can be described thus: Cytotoxicity against human U266 cells after 96 hrs by MTS assay. In kind it is functional, cell-based. The note with it: U-266, 96 h. The gist of the method:
as §1

The subject of data set [3] is LNCaP. The data set can be described thus: Cytotoxicity against human LNCAP cells after 96 hrs by MTS assay. It counts as functional, cell-based. A digest of the protocol: as §1
Data set [4] concerns RPMI-8226. The data set can be described thus: Cytotoxicity against human RPMI8226 cells after 96 hrs by MTS assay. In kind it is functional, cell-based. Conditions: RPMI-8226, 96 h. A digest of the protocol: as §1
Data set [5] has as its system MDA-MB-231. The data set can be described thus: Cytotoxicity against human MDA-MB-231 cells after 96 hrs by MTS assay. The note with it: MDA-MB-231, 96 h. It counts as functional, cell-based.
A short description of data set [6]: Cytotoxicity against human FnMSC cells after 96 hrs by MTS assay. It counts as cell-based. Conditions: read-out: LC50.

The source of these data is ChEMBL document CHEMBL2434897, “Synthesis of 15-methylene-eburnamonine from (+)-vincamine, evaluation of anticancer activity, and investigation of mechanism of action by quantitative NMR” (Bioorg Med Chem Lett, 2013).

Each structure is given as a SMILES string. A value given as a limit tells only on which side of the number the result lay.

The LC50 is the concentration lethal to half of the exposed cells or organisms. Higher therefore signals a less lethal substance. As for `CC[C@]12CCCN3CCc4c(n(c5ccccc45)C(=O)C1)[C@@H]32` [VINBURNINE], the LC50 was greater than 100 µM in data set [1]; greater than 100 µM in data set [2]; greater than 100 µM in data set [3]; greater than 100 µM in data set [4]; 41.8 µM in data set [5].
Turning to `C=C1C(=O)n2c3c(c4ccccc42)CCN2CCC[C@]1(CC)[C@@H]32`, in data set [6], the CC50 at 96 h was determined as 16.7 µM. For the same compound, the LC50 in data set [1] is 4 µM; in data set [2] it was 4.3 µM; in data set [3], 9.5 µM; in data set [4], 12.2 µM; in data set [5], 14.1 µM.
